Experimental data: ChEMBL document CHEMBL1142148, “Antibiotic susceptibility profile of bifidobacteria as affected by oxgall, acid, and hydrogen peroxide stress” (2007)

Experiments:
[1] = tested on: Bifidobacterium breve; experiment: Antimicrobial activity against 60 min 1 M HCl-stressed Bifidobacterium breve ATCC 15700 after 18 hrs; type: functional
Method in brief: (§1)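 Mid-log MRS culture pelleted and resuspended in MRS broth brought to pH 2.0 with 1 M HCl, held anaerobically at 37°C for 60 min, then subcultured in MRS (pH 6.5) for 24 h anaerobically before MIC testing by broth microdilution (as for unstressed cells). Table footnote gives 18 h anaerobic regrowth after the stress. MIC is the median of four repetitions.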

[2] = Antimicrobial activity against Bifidobacterium infantis ATCC 15697; type: functional, Bifidobacterium longum subsp. infantis; details: Bifidobacterium longum
Method in brief: (§2)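 Broth microdilution in MRS plus 0.05% L-cysteine-HCl. Mid-log culture adjusted to OD650 0.1, giving about 2.5 × 10^4 to 5.0 × 10^4 CFU/well, then added to twofold serial dilutions of agent. Plates incubated anaerobically at 37°C for 18 h and read at OD650. MIC is the lowest concentration matching the uninoculated blank OD, taken as the median of four repeats.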

[3] = tested on: Bifidobacterium animalis; experiment: Antimicrobial activity against 90 mins oxgall-stressed Bifidobacterium animalis ATCC 27536 after 18 hrs; type: functional
Method in brief: (§3)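 Cells pelleted from mid-log MRS culture and resuspended in MRS (initial pH 6.5) with 0.3% (wt/vol) oxgall for 90 min anaerobically at 37°C. They were then regrown in MRS pH 6.5 for 24 h (footnote: 18 h) anaerobically and tested for MIC by the same broth microdilution assay. Median of four repetitions.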

[4] = tested on: Bifidobacterium breve; experiment: Antimicrobial activity against 90 mins oxgall-stressed Bifidobacterium breve ATCC 15700 after 18 hrs; type: functional; method in brief: as §3
[5] = Antimicrobial activity against 60 min 1 M HCl-stressed Bifidobacterium infantis ATCC 15697 after 18 hrs; type: functional, Bifidobacterium longum subsp. infantis; details: Bifidobacterium longum; method in brief: as §1
[6] = tested on: Bifidobacterium bifidum; experiment: Antimicrobial activity against Bifidobacterium bifidum BB12; type: functional; method in brief: as §2
[7] = tested on: Bifidobacterium longum; experiment: Antimicrobial activity against 90 mins oxgall-stressed Bifidobacterium longum ATCC 15708 after 18 hrs; type: functional; method in brief: as §3
[8] = tested on: Bifidobacterium animalis; experiment: Antimicrobial activity against 90 mins hydrogen peroxide-stressed Bifidobacterium animalis ATCC 27536 after 18 hrs; type: functional
Method in brief: (§4)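 Stress applied for 90 min at 37°C under anaerobic conditions, using MRS (initial pH 6.5) containing H2O2 at each strain's own inhibitory concentration. The H2O2 level was set beforehand by microplate tolerance testing. Challenged cells were regrown in MRS for 24 h (footnote: 18 h) before MIC testing by broth microdilution. Median of four repetitions.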

[9] = tested on: Bifidobacterium bifidum; experiment: Antimicrobial activity against 90 mins hydrogen peroxide-stressed Bifidobacterium bifidum R0071 after 18 hrs; type: functional; method in brief: as §4
[10] = tested on: Bifidobacterium pseudolongum; experiment: Antimicrobial activity against 90 mins oxgall-stressed Bifidobacterium pseudolongum ATCC 25562 after 18 hrs; type: functional; method in brief: as §3
[11] = tested on: Bifidobacterium longum; experiment: Antimicrobial activity against 90 mins oxgall-stressed Bifidobacterium longum P/N 601377 after 18 hrs; type: functional; method in brief: as §3
[12] = tested on: Bifidobacterium longum; experiment: Antimicrobial activity against 60 min 1 M HCl-stressed Bifidobacterium longum R0175 after 18 hrs; type: functional; method in brief: as §1
[13] = tested on: Bifidobacterium breve; experiment: Antimicrobial activity against 60 min 1 M HCl-stressed Bifidobacterium breve R0070 after 18 hrs; type: functional; method in brief: as §1
[14] = tested on: Bifidobacterium bifidum; experiment: Antimicrobial activity against Bifidobacterium bifidum R0071; type: functional; method in brief: as §2
[15] = tested on: Bifidobacterium longum; experiment: Antimicrobial activity against Bifidobacterium longum ATCC 15708; type: functional; method in brief: as §2
[16] = tested on: Bifidobacterium longum; experiment: Antimicrobial activity against 60 min 1 M HCl-stressed Bifidobacterium longum P/N 601377 after 18 hrs; type: functional; method in brief: as §1
[17] = tested on: Bifidobacterium animalis; experiment: Antimicrobial activity against 60 min 1 M HCl-stressed Bifidobacterium animalis ATCC 27536 after 18 hrs; type: functional; method in brief: as §1
[18] = tested on: Bifidobacterium thermophilum; experiment: Antimicrobial activity against 90 mins hydrogen peroxide-stressed Bifidobacterium thermophilum ATCC 25866 after 18 hrs; type: functional; method in brief: as §4
[19] = tested on: Bifidobacterium thermophilum; experiment: Antimicrobial activity against Bifidobacterium thermophilum ATCC 25866; type: functional; method in brief: as §2
[20] = tested on: Bifidobacterium longum; experiment: Antimicrobial activity against 90 mins hydrogen peroxide-stressed Bifidobacterium longum R0175 after 18 hrs; type: functional; method in brief: as §4
[21] = tested on: Bifidobacterium bifidum; experiment: Antimicrobial activity against 90 mins hydrogen peroxide-stressed Bifidobacterium bifidum BB12 after 18 hrs; type: functional; method in brief: as §4
[22] = tested on: Bifidobacterium bifidum; experiment: Antimicrobial activity against 60 min 1 M HCl-stressed Bifidobacterium bifidum BB12 after 18 hrs; type: functional; method in brief: as §1
[23] = tested on: Bifidobacterium longum; experiment: Antimicrobial activity against Bifidobacterium longum R0175; type: functional; method in brief: as §2
[24] = tested on: Bifidobacterium breve; experiment: Antimicrobial activity against 90 mins hydrogen peroxide-stressed Bifidobacterium breve R0070 after 18 hrs; type: functional; method in brief: as §4
[25] = tested on: Bifidobacterium pseudolongum; experiment: Antimicrobial activity against Bifidobacterium pseudolongum ATCC 25562; type: functional; method in brief: as §2
[26] = tested on: Bifidobacterium thermophilum; experiment: Antimicrobial activity against 60 min 1 M HCl-stressed Bifidobacterium thermophilum ATCC 25866 after 18 hrs; type: functional; method in brief: as §1
[27] = tested on: Bifidobacterium bifidum; experiment: Antimicrobial activity against 90 mins oxgall-stressed Bifidobacterium bifidum R0071 after 18 hrs; type: functional; method in brief: as §3
[28] = tested on: Bifidobacterium breve; experiment: Antimicrobial activity against Bifidobacterium breve ATCC 15700; type: functional; method in brief: as §2
[29] = tested on: Bifidobacterium bifidum; experiment: Antimicrobial activity against 90 mins oxgall-stressed Bifidobacterium bifidum BB12 after 18 hrs; type: functional; method in brief: as §3
[30] = tested on: Bifidobacterium longum; experiment: Antimicrobial activity against Bifidobacterium longum P/N 601377; type: functional; method in brief: as §2
[31] = tested on: Bifidobacterium bifidum; experiment: Antimicrobial activity against 60 min 1 M HCl-stressed Bifidobacterium bifidum R0071 after 18 hrs; type: functional; method in brief: as §1
[32] = tested on: Bifidobacterium breve; experiment: Antimicrobial activity against Bifidobacterium breve R0070; type: functional; method in brief: as §2
[33] = tested on: Bifidobacterium thermophilum; experiment: Antimicrobial activity against 90 mins oxgall-stressed Bifidobacterium thermophilum ATCC 25866 after 18 hrs; type: functional; method in brief: as §3
[34] = tested on: Bifidobacterium bifidum; experiment: Antimicrobial activity against 90 mins oxgall-stressed Bifidobacterium bifidum ATCC 15696 after 18 hrs; type: functional; method in brief: as §3
[35] = tested on: Bifidobacterium longum; experiment: Antimicrobial activity against 90 mins oxgall-stressed Bifidobacterium longum R0175 after 18 hrs; type: functional; method in brief: as §3
[36] = tested on: Bifidobacterium breve; experiment: Antimicrobial activity against 90 mins oxgall-stressed Bifidobacterium breve R0070 after 18 hrs; type: functional; method in brief: as §3
[37] = tested on: Bifidobacterium longum; experiment: Antimicrobial activity against 90 mins hydrogen peroxide-stressed Bifidobacterium longum P/N 601377 after 18 hrs; type: functional; method in brief: as §4
[38] = tested on: Bifidobacterium bifidum; experiment: Antimicrobial activity against Bifidobacterium bifidum ATCC 15696; type: functional; method in brief: as §2
[39] = tested on: Bifidobacterium longum; experiment: Antimicrobial activity against Bifidobacterium longum ATCC 15707; type: functional; method in brief: as §2
[40] = tested on: Bifidobacterium longum; experiment: Antimicrobial activity against 90 mins oxgall-stressed Bifidobacterium longum ATCC 15707 after 18 hrs; type: functional; method in brief: as §3
[41] = tested on: Bifidobacterium longum; experiment: Antimicrobial activity against 90 mins hydrogen peroxide-stressed Bifidobacterium longum ATCC 15708 after 18 hrs; type: functional; method in brief: as §4
[42] = tested on: Bifidobacterium animalis; experiment: Antimicrobial activity against Bifidobacterium animalis ATCC 27536; type: functional; method in brief: as §2
[43] = tested on: Bifidobacterium pseudolongum; experiment: Antimicrobial activity against 60 min 1 M HCl-stressed Bifidobacterium pseudolongum ATCC 25562 after 18 hrs; type: functional; method in brief: as §1
[44] = tested on: Bifidobacterium breve; experiment: Antimicrobial activity against 90 mins hydrogen peroxide-stressed Bifidobacterium breve ATCC 15700 after 18 hrs; type: functional; method in brief: as §4
[45] = Antimicrobial activity against 90 mins oxgall-stressed Bifidobacterium infantis ATCC 15697 after 18 hrs; type: functional, Bifidobacterium longum subsp. infantis; details: Bifidobacterium longum; method in brief: as §3
[46] = tested on: Bifidobacterium longum; experiment: Antimicrobial activity against 60 min 1 M HCl-stressed Bifidobacterium longum ATCC 15707 after 18 hrs; type: functional; method in brief: as §1
[47] = tested on: Bifidobacterium longum; experiment: Antimicrobial activity against 90 mins hydrogen peroxide-stressed Bifidobacterium longum ATCC 15707 after 18 hrs; type: functional; method in brief: as §4

MIC [1]: 250 µg/mL
MIC [2]: 125 µg/mL
MIC [3]: 125 µg/mL
MIC [4]: 31.2 µg/mL
MIC [5]: 125 µg/mL
MIC [6]: 15.6 µg/mL
MIC [7]: 125 µg/mL
MIC [8]: 62.5 µg/mL
MIC [9]: 62.5 µg/mL
MIC [10]: 125 µg/mL
MIC [11]: 62.5 µg/mL
MIC [12]: 0.98 µg/mL
MIC [13]: 31.2 µg/mL
MIC [14]: 31.2 µg/mL
MIC [15]: 31.2 µg/mL
MIC [16]: 0.98 µg/mL
MIC [17]: 62.5 µg/mL
MIC [18]: 15.6 µg/mL
MIC [19]: 62.5 µg/mL
MIC [20]: 15.6 µg/mL
MIC [21]: 7.8 µg/mL
MIC [22]: 0.98 µg/mL
MIC [23]: 62.5 µg/mL
MIC [24]: 7.8 µg/mL
MIC [25]: 15.6 µg/mL
MIC [26]: 125 µg/mL
MIC [27]: 62.5 µg/mL
MIC [28]: 31.2 µg/mL
MIC [29]: 3.9 µg/mL
MIC [30]: 15.6 µg/mL
MIC [31]: 31.2 µg/mL
MIC [32]: 62.5 µg/mL
MIC [33]: 125 µg/mL
MIC [34]: 125 µg/mL
MIC [35]: 125 µg/mL
MIC [36]: 62.5 µg/mL
MIC [37]: 125 µg/mL
MIC [38]: 31.2 µg/mL
MIC [39]: 62.5 µg/mL
MIC [40]: 125 µg/mL
MIC [41]: 31.2 µg/mL
MIC [42]: 3.9 µg/mL
MIC [43]: 0.98 µg/mL
MIC [44]: 31.2 µg/mL
MIC [45]: 250 µg/mL
MIC [46]: 62.5 µg/mL
MIC [47]: 7.8 µg/mL
Structure (SMILES): CN(C)[C@@H]1C(O)=C(C(N)=O)C(=O)[C@@]2(O)C(O)=C3C(=O)c4c(O)cccc4[C@@](C)(O)[C@H]3C[C@@H]12.Cl [TETRACYCLINE HYDROCHLORIDE]
